One assay has as its system Rattus norvegicus. The experiment in a line: Antianaphylactic activity in antiovalbumin IgE serum-treated Wistar rat at 2 x 100 mg/kg, po administered 2.5 hrs prior to ovalbumin challenge measured after 45 mins by passive cutaneous anaphylaxis test. Also noted: dose 100 mg/kg. The format is functional, organism-based. The conditions noted are these: in the assay text read “2 hrs and again 30 mins prior to” for “2.5 hrs prior to”. The essentials: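 Female Wistar rats, shaved and lightly anaesthetized, received an intradermal abdominal injection of diluted rat antiovalbumin IgE serum. After 24 h they were challenged iv with ovalbumin mixed with dye. Compound was given at 2 h and again at 30 min before challenge. Rats were killed 45 min after challenge and the blue area on the inner skin surface was measured.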

Assay [1] can be described thus: Antianaphylactic activity in human chopped lung treated with atopic serum isolated from patients allergic to cocksfoot pollen assessed as inhibition of antigen-induced histamine release at 10 ug/mL after 15 mins relative to control. The format is functional. The settings on record: 0.25 h. The essentials: (§1)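 Surgical human lung (bronchial carcinoma resections) was washed in Hank's, chopped into 0.5-mm cubes and incubated for 18 h at 18 °C with atopic serum from cocksfoot pollen-allergic patients. Tissue was washed, equilibrated in Tyrode's at 37 °C and challenged with saline pollen extract ± compound for 15 min. Histamine or SRS-A in the supernatant was bioassayed on guinea pig ileum. Values are % inhibition, mean of four samples.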

Assay [2] can be described thus: Antianaphylactic activity in ovalbumin sensitized albino guinea pig chopped lung assessed as inhibition of antigen-induced histamine release at 10 ug/mL after 15 mins relative to control. The class given is functional, Cavia porcellus. In outline: (§2)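 Lungs were perfused with Tyrode's, chopped into 0.5-mm cubes and split into 100-mg aliquots. Aliquots were challenged with antigen ± compound and rocked at 37 °C for 15 min. Unchallenged controls gave spontaneous release. Supernatant histamine or SRS-A was bioassayed on guinea pig ileum against standards. Values are % inhibition, mean of four samples.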

Assay [3] relates to Cavia porcellus. The assay can be described thus: Antianaphylactic activity in ovalbumin/ovalbumin aerosol sensitized guinea pig bronchospasm model assessed as ratio of mean collapse time after pretreatment with compound to mean collapse time of control animal at 2 x 100 mg/kg, po compound administered prior to antigen challenge by Herxheimer test. The format is functional. The essentials:
(§3)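 Ovalbumin-sensitized male guinea pigs were exposed in a chamber to ovalbumin aerosol (1% w/v) until a convulsive cough; that time is the collapse time. Compound was given orally either 2 h before challenge or in two doses at 0.5 and 3 h before. Where used, mepyramine was given at 0.5 mg/kg sc 0.5 h before. Ratio is mean collapse time of treated animals over that of controls.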

Assay [4] is described as follows: Antianaphylactic activity in human chopped lung treated with atopic serum isolated from patients allergic to cocksfoot pollen assessed as inhibition of antigen-induced slow-reacting substance of anaphylaxis release at 10 ug/mL after 15 mins relative to control. The format is functional. The conditions noted are these: 0.25 h. The essentials:
as §1

The test system of assay [5] is Cavia porcellus. The experiment in a line: Antianaphylactic activity in ovalbumin/ovalbumin aerosol sensitized guinea pig bronchospasm model assessed as ratio of mean collapse time after pretreatment with compound in presence of mepyramine to mean collapse time of control animal at 2 x 100 mg/kg, po compound administered prior to antigen challenge by Herxheimer test. The format is functional. The essentials:
as §3

The nature of assay [6]: Antianaphylactic activity in ovalbumin sensitized albino guinea pig chopped lung assessed as inhibition of antigen-induced slow-reacting substance of anaphylaxis release at 10 ug/mL after 15 mins relative to control. The format is functional, Cavia porcellus. The essentials: as §2
Assay [7] deals with Cavia porcellus. The assay can be described thus: Antianaphylactic activity in ovalbumin/ovalbumin aerosol sensitized guinea pig bronchospasm model assessed as ratio of mean collapse time after pretreatment with compound to mean collapse time of control animal at 0.5 mg/kg, sc by Herxheimer test. The format is functional. The settings on record: route subcutaneous. In outline: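 Ovalbumin-sensitized male guinea pigs were given mepyramine at 0.5 mg/kg sc 0.5 h before exposure to ovalbumin aerosol (1% w/v) in a chamber. Collapse time is the time to a convulsive cough. Ratio is mean collapse time of mepyramine-treated animals over that of controls.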

For assay [8], the system named is Cavia porcellus. The experiment in a line: Antianaphylactic activity in ovalbumin/ovalbumin aerosol sensitized guinea pig bronchospasm model assessed as ratio of mean collapse time after pretreatment with compound to mean collapse time of control animal at 1 x 2 mg/kg, po compound administered prior to antigen challenge by Herxheimer test. The format is functional. The essentials:
as §3

The test system of assay [9] is Cavia porcellus. The assay can be described thus: Antianaphylactic activity in ovalbumin/ovalbumin aerosol sensitized guinea pig bronchospasm model assessed as ratio of mean collapse time after pretreatment with compound in presence of mepyramine to mean collapse time of control animal at 1 x 2 mg/kg, po compound administered prior to antigen challenge by Herxheimer test. The class given is functional. In outline: as §3

Each structure is given as a SMILES string. Activity calls are given as the source filed them. No rule for the calls is given here.

On to `CCCCC(=O)N(CCC)c1nc(C)co1`, for which the result in the assay on Rattus norvegicus was inactive. For the same molecule, the inhibition (in general, the share of the control response that was lost under treatment) at 10 µg/mL in assay [1] was determined as 0%; in assay [4], 38%. Also, the entries for the “inhibition (INH)” value in assay [2] and in assay [6] were 48% and 55%, respectively. Also, the Ratio in the assay on Cavia porcellus [3] is on record as 0.8; in the assay with Cavia porcellus [5] it was 5.8.

`CCCCN(C(=O)C1CCC1)c1nc(C)co1`: the result in the assay on Rattus norvegicus was inactive. Moreover, the inhibition at 10 µg/mL was determined as 0% in assay [1] and 55% in assay [4]. The entries for the “inhibition (INH)” value in assay [2] and in assay [6] were 34% and 74%, respectively. Also, the Ratio is 1.5 with Cavia porcellus [3] and 7.4 in the assay on Cavia porcellus [5].

With `CCCCN(C(=O)C(C)C)c1nc(C)co1` [ISAMOXOLE], in the assay with Rattus norvegicus, the outcome was inactive. The inhibition at 10 µg/mL in [1] was determined as 23%; in assay [4], 93%. The “inhibition (INH)” value in [2] amounted to 38%; in assay [6] it was 54%. In addition, the Ratio with Cavia porcellus [3] worked out at 4.6; in the assay on Cavia porcellus [5], 5.9.

For the molecule `COc1ccc(CN(CCN(C)C)c2ccccn2)cc1` [PYRILAMINE], the Ratio with Cavia porcellus [7] worked out at 3.7.

Turning to `CCCCCC(=O)N(CCC)c1nc(C)co1`, the result in the assay on Rattus norvegicus was inactive. In addition, the inhibition at 10 µg/mL was 44% in assay [1] and 47% in assay [4]. Moreover, the “inhibition (INH)” value in assay [2] came out at 44%; in assay [6], 47%. The Ratio is recorded as 1.4 in the assay on Cavia porcellus [3] and 4.7 with Cavia porcellus [5].

Consider `CN1CCC(=C2c3ccccc3CC(=O)c3sccc32)CC1` [KETOTIFEN], for which the inhibition at 10 µg/mL in [1] amounted to 23%; in assay [4] it was 100%. In addition, the figures for the Ratio with Cavia porcellus [8] and in the assay on Cavia porcellus [9] were 4.2 and 7.2, respectively.

Consider `CCCCN(C(=O)C(C)(C)C)c1nc(C)co1`, for which the result in the assay with Rattus norvegicus was inactive. Moreover, the values for the inhibition at 10 µg/mL in assay [1] and in assay [4] were 37% and 23%, respectively. For the same molecule, the “inhibition (INH)” value in [2] is 0%; in assay [6], 23%. The Ratio with Cavia porcellus [3] came to 4.4; in the assay on Cavia porcellus [5] it was 7.7.

As for `CCCCN(C(=O)C1CC1)c1nc(C)co1`, the outcome in the assay on Rattus norvegicus was inactive. The values for the inhibition at 10 µg/mL in assay [1] and in [4] were 0% and 72%, respectively. The “inhibition (INH)” value in assay [2] is 22%; in assay [6] it was 46%. The Ratio in the assay with Cavia porcellus [3] stood at 12.2; in the assay with Cavia porcellus [5] it was 13.9.

Consider `CCCCN(C(=O)CCC)c1nc(C)co1`, for which the outcome in the assay with Rattus norvegicus was inactive. The inhibition at 10 µg/mL is 14% in assay [1] and 88% in [4]. The “inhibition (INH)” value came to 33% in assay [2] and 52% in assay [6]. In addition, the Ratio came out at 4.3 in the assay on Cavia porcellus [3] and 6.4 in the assay on Cavia porcellus [5].
